Results: PubChem BioAssay AID652011 (Sanford-Burnham Center for Chemical Genomics, 2013)
“And” between values parts separate entries of the source, which are not always exact repeats. Identical values can stand only once.

Biological target: Endothelial PAS domain-containing protein 1 (Homo sapiens) (UniProt Q99814)
Assay: HIF reporter inhibition across pancreatic and renal lines – cell-based, luminescence, MIAPaCa-2, 786-0, panel, SAR follow-up (AID 652011)
Conditions: MIAPaCa-2/PANC HIF reporter, luciferase luminescence, desferoxamine, overnight, HIF2a PANC, run 1; at 99 µM (top of the series)
Outline: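 Reagent: Desferoxamine added before compound | Doses: Compounds from 10 mM and 0.3125 mM stocks, 1% DMSO final | Times: Overnight seeding and compound exposure, 37 °C, 5% CO2, 10-min detection | Measured by: One-Glo luciferase luminescence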

Endothelial PAS domain-containing protein 1 (Homo sapiens), sequence (Q99814 whole entry, looked up, the tested form may be a part): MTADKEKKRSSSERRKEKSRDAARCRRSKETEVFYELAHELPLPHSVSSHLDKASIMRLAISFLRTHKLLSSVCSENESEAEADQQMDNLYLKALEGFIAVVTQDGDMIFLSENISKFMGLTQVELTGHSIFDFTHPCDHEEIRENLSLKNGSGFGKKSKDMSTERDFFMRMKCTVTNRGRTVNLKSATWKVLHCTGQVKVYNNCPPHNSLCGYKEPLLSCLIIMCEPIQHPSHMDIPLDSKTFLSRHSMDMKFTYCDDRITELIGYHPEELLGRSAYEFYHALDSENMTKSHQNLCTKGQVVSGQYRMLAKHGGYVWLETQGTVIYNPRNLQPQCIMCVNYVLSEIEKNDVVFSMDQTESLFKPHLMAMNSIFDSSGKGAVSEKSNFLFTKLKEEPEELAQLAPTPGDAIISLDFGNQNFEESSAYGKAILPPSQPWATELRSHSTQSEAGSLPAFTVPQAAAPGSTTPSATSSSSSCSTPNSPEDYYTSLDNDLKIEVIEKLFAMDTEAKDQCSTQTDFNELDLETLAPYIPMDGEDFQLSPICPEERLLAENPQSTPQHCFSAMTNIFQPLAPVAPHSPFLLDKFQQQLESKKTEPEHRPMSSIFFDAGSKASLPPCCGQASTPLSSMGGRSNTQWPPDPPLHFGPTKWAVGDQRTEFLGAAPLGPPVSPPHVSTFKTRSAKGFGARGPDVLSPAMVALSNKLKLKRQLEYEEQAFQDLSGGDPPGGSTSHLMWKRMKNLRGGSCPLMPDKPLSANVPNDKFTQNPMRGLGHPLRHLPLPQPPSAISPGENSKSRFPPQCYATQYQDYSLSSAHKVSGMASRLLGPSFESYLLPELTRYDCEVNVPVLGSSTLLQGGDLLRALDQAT

| SMILES | inhibition |
| --- | --- |
| CN(C)C(=O)CCc1nc(-c2ccc(C(C)(C)C)cc2)no1 | -71.1% and 11.2% |
| CC(C)(C)c1ccc(-c2noc(CCC(=O)NC3CCC3)n2)cc1 | 108% |
| CCCCc1ccc(-c2noc(CCC(=O)NC3CC3)n2)cc1 | -40.8% |
| CCNC(=O)CCc1nc(-c2cccc(C)c2)no1 | -22.1% |
| CCc1ccc(-c2noc(CCC(=O)NC3CC3)n2)cc1 | -19.4% |
| COc1ccccc1NC(=O)CCc1nc(-c2ccc(C(C)(C)C)cc2)no1 | 115% |
| CCN(CC)C(=O)CCc1nc(-c2ccc(C(C)(C)C)cc2)no1 | 44.3% and 43.4% |
| CC(C)(C)c1ccc(-c2noc(CCC(=O)O)n2)cc1 | 119% |
| CC(C)(C)c1ccc(-c2noc(CCC(=O)Nc3cccc([N+](=O)[O-])c3)n2)cc1 | 89.8% |
| CCNC(=O)CCc1nc(-c2ccccc2)no1 | 21.2% |
| CC(C)(C)NC(=O)CCc1nc(-c2ccc(C(C)(C)C)cc2)no1 | 83.8% |
| CC(C)c1ccc(-c2noc(CCC(=O)NC3CC3)n2)cc1 | -39.8% |
| O=C(O)CCc1nc(-c2ccccc2)no1 | 25.2% |
| CC(C)(C)c1ccc(-c2noc(CCC(=O)NCC3CCCO3)n2)cc1 (stereo not given) | 53.5% |
| CCCCc1ccc(-c2noc(CCC(=O)NCC)n2)cc1 | -29.8% |
| CCNC(=O)CCc1nc(-c2ccc(C(C)(C)C)cc2)no1 | 17.6% and 9.6% |
| CCNC(=O)CCc1nc(-c2ccc(CC)cc2)no1 | -29.7% |
| CC(C)NC(=O)CCc1nc(-c2ccc(C(C)(C)C)cc2)no1 | 80.3% |
| CCCCc1ccc(-c2noc(CCC(=O)NC(C)CC)n2)cc1 (stereo not given) | 45.6% |
| CCOc1ccc(-c2noc(CCC(=O)NC)n2)cc1 | 112% |
| CCCNC(=O)CCc1nc(-c2ccc(C(C)(C)C)cc2)no1 | 7.88% |
| CCNC(=O)CCc1nc(-c2ccc(C(C)C)cc2)no1 | -50.6% |
| CCNC(=O)CCc1nc(-c2ccccc2C)no1 | 27.8% |
| CC(C)c1ccc(-c2noc(CCC(=O)NC(C)(C)C)n2)cc1 | 57.4% |
| CCOc1ccccc1NC(=O)CCc1nc(-c2ccc(C(C)(C)C)cc2)no1 | 117% |
| CC(C)CNC(=O)CCc1nc(-c2ccc(C(C)(C)C)cc2)no1 | 63.8% |
| CC(C)(C)c1ccc(-c2noc(CCC(N)=O)n2)cc1 | 115% and 99.9% |
| C=CCNC(=O)CCc1nc(-c2ccc(C(C)(C)C)cc2)no1 | 56.7% |
| CNC(=O)CCc1nc(-c2ccc(C(C)C)cc2)no1 | 24% |
| CCNC(=O)CCc1nc(-c2c(Cl)cccc2Cl)no1 | 53.6% |
